In ChEMBL document CHEMBL1156992, “Identification and hit-to-lead exploration of a novel series of histamine H4 receptor inverse agonists” (Bioorg Med Chem Lett, 2010):

Legend:
Histamine H4 receptor [1] = target: T1, Histamine H4 receptor (Homo sapiens, UniProt Q9H3N8); experiment: Displacement of [3H]histamine dihydrochloride from human histamine H4 receptor after 2.5 hrs by scintillation proximity assay
Method in brief: (§1)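 Human H4 receptor-expressing membranes (25 µg) incubated with 20 nM [³H]-histamine dihydrochloride and SPA beads. Buffer: 50 mM Tris pH 7.5, 5 mM EDTA, 0.5% BSA, 1% DMSO. Incubation 2.5 h at room temperature. Non-specific binding taken with excess histamine. Scintillation counting. IC50 from a 6-point semi-log dose-response, duplicate wells.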

[2] = Half life in rat microsomes; format: ADME, Microsome
[3] = Metabolic stability in rat microsomes assessed as drug remaining after 10 mins; format: ADME, Microsome; conditions: for remaining at 10 min: read-out: Stability
Method in brief: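 Compound incubated with rat liver microsomes. Parent remaining measured after 10 min, expressed as percent.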

Histamine H4 receptor [4] = target: T1, Histamine H4 receptor; experiment: Inverse agonist activity at human histamine H4 receptor assessed as inhibition of [35S]GTPgammaS binding after 15 mins by scintillation proximity assay; format: functional
Histamine H4 receptor [5] = target: T1, Histamine H4 receptor; experiment: Inverse agonist activity at human histamine H4 receptor assessed as inhibition of [35S]GTPgammaS binding after 15 mins by scintillation proximity assay relative to control; format: functional; parameters: concentration or dose not given beside the values
Histamine H4 receptor [6] = target: T1, Histamine H4 receptor; experiment: Displacement of [3H]histamine human recombinant histamine H4 receptor; method in brief: as §1
Rattus norvegicus = experiment: Volume of distribution in rat at 5 mg/kg, po; format: ADME, organism-based; parameters: dose 5 mg/kg, route oral; conditions: in vivo
Method in brief: (§2)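 Rat pharmacokinetic study with oral dosing at 5 mg/kg.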

[7] = Clearance in Cynomolgus monkey; format: ADME, organism-based, Macaca fascicularis; conditions: in vivo
[8] = Oral bioavailability in Cynomolgus monkey; format: ADME, organism-based, Macaca fascicularis; conditions: in vivo
Histamine H1 receptor = Histamine H1 receptor (Homo sapiens, UniProt P35367); experiment: Binding affinity to histamine H1 receptor
Sequence of Histamine H1 receptor (P35367 whole entry): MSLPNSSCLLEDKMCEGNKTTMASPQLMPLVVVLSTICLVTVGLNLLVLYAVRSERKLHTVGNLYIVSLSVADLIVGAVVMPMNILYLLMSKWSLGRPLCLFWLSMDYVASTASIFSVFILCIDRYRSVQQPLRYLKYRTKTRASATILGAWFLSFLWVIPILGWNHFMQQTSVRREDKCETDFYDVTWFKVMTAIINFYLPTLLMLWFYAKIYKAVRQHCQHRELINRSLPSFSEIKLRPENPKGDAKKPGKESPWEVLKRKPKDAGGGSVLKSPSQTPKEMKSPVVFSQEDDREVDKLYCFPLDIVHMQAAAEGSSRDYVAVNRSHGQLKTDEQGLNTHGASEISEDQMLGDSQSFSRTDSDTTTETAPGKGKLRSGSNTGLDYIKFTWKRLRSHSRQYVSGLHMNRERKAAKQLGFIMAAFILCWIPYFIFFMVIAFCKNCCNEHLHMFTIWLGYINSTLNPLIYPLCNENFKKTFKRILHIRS

[9] = Oral bioavailability in dog; format: ADME, organism-based, Canis lupus familiaris; conditions: in vivo
[10] = Volume of distribution in dog; format: ADME, organism-based, Canis lupus familiaris; conditions: in vivo
[11] = Clearance in dog; format: ADME, organism-based, Canis lupus familiaris; conditions: in vivo
CYP1A2 = target: T2, CYP1A2 (Homo sapiens, UniProt P05177); experiment: Inhibition of CYP1A2 at 1 uM; format: ADME
T2 sequence (P05177 whole entry): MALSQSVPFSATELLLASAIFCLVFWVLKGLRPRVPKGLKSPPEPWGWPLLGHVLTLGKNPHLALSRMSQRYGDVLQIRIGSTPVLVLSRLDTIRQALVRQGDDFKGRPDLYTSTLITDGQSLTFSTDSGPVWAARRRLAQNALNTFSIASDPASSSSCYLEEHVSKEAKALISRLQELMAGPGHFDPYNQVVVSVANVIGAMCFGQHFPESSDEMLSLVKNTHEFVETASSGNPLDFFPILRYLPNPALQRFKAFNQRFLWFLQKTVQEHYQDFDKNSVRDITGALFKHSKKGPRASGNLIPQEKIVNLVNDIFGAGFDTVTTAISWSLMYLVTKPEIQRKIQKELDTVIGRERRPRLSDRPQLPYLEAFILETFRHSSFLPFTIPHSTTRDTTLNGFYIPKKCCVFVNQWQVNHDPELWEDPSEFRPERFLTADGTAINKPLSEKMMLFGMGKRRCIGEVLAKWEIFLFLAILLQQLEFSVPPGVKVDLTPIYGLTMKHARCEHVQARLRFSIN
Method in brief: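 CYP1A2 inhibition tested at 1 µM. Percent inhibition reported.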

[12] = Clearance in rat at 5 mg/kg, po; format: ADME, organism-based; parameters: dose 5 mg/kg, route oral; conditions: in vivo; method in brief: as §2
[13] = Volume of distribution in Cynomolgus monkey; format: ADME, organism-based, Macaca fascicularis; conditions: in vivo
Histamine H3 receptor = Histamine H3 receptor (Homo sapiens, UniProt Q9Y5N1); experiment: Binding affinity to histamine H3 receptor
Sequence of Histamine H3 receptor (Q9Y5N1 whole entry): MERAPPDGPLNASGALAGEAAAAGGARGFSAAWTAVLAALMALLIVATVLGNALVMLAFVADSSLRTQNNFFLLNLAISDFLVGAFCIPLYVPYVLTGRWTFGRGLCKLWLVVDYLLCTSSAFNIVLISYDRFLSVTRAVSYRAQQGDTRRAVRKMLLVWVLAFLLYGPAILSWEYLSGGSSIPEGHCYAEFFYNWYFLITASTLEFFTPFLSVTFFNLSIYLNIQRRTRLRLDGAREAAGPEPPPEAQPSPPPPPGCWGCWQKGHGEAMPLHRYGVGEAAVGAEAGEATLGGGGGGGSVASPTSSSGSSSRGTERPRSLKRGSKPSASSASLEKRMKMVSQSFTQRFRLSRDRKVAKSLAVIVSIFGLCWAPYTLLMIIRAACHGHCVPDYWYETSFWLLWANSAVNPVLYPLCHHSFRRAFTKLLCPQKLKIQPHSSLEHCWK

Histamine H2 receptor = Histamine H2 receptor (Homo sapiens, UniProt P25021); experiment: Binding affinity to histamine H2 receptor
Sequence of Histamine H2 receptor (P25021 whole entry): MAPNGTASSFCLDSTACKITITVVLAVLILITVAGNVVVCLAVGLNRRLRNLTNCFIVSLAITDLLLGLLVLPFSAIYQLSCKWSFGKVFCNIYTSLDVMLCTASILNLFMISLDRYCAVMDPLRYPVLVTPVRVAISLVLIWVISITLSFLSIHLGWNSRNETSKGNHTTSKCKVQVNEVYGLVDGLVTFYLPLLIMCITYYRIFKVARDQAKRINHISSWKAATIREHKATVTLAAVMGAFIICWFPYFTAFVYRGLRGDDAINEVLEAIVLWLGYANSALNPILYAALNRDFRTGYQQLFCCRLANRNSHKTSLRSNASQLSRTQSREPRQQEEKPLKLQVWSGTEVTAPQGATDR

[14] = Oral bioavailability in rat at 5 mg/kg; format: ADME, organism-based; conditions: in vivo; method in brief: as §2

T1 sequence (Q9H3N8 whole entry): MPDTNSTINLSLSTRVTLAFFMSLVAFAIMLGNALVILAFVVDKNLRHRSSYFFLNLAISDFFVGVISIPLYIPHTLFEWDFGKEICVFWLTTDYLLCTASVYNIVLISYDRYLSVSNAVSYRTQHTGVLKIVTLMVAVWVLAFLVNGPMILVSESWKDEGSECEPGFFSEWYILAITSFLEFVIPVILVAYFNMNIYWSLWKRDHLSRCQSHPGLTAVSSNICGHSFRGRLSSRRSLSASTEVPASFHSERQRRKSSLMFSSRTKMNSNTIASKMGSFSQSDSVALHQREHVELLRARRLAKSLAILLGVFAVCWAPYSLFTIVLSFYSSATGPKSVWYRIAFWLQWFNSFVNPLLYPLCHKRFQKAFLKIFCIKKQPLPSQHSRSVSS

Compound	IC50 (Histamine H4 receptor [1]) [nM]	remaining at 10 min [3] [%]	other results
CN[C@@H]1CCN(c2ncnc3c2oc2ccc(Cl)cc23)C1	33	–	t1/2 [2]: 19 min; Stability ([3]; 10 min): 92%; IC50 (Histamine H4 receptor [4]): 41 nM
CN1CCN(c2nc(C(=O)O)nc3c2oc2ccc(Cl)cc23)CC1	> 10000	106	–
CN1CCN(c2nc(-c3ccccc3)nc3c2oc2ccc(Cl)cc23)CC1	> 30000	40	–
CNC1CCCN(c2ncnc3c2oc2ccc(Cl)cc23)C1 (stereo not drawn)	> 10000	–	–
CN1CCN(c2nc(C(F)(F)F)nc3c2oc2ccc(Cl)cc23)CC1	83	7	inhibition (Histamine H4 receptor [5]): 100%; IC50 (Histamine H4 receptor [4]): 39 nM
CN1CCN(c2ncnc3c2oc2ccc(Cl)cc23)CC1	19	1	IC50 (Histamine H4 receptor [6]): 19 nM
CN1C[C@@H]2C[C@H]1CN2c1ncnc2c1oc1ccc(Cl)cc12	111	75	inhibition (Histamine H4 receptor [5]): 105%; IC50 (Histamine H4 receptor [4]): 70 nM
CN1C2CCC1CN(c1ncnc3c1oc1ccc(Cl)cc13)C2	440	62	–
CN(C)C1CCN(c2ncnc3c2oc2ccc(Cl)cc23)C1 (stereo not drawn)	21000	18	–
CN[C@H]1CCN(c2nc(N)nc3c2oc2ccc(Cl)cc23)C1	13	68	half-life [2]: 21 min; IC50 (Histamine H4 receptor [4]): 4 nM
CC1CN(c2ncnc3c2oc2ccc(Cl)cc23)CCN1C (stereo not drawn)	1900	1	–
NC1CCN(c2ncnc3c2oc2ccc(Cl)cc23)C1 (stereo not drawn)	126	107	–
CCNC1CCN(c2ncnc3c2oc2ccc(Cl)cc23)C1 (stereo not drawn)	> 10000	–	–
CN1CCN(c2nc(O)nc3c2oc2ccc(Cl)cc23)CC1	1000	83	–
CNC1CCN(c2ncnc3c2oc2ccc(-c4ccccc4)cc23)C1 (stereo not drawn)	> 10000	97	–
COc1nc(N2CCN(C)CC2)c2oc3ccc(Cl)cc3c2n1	90	13	–
CN[C@H]1CCN(c2ncnc3c2oc2ccc(Cl)cc23)C1	285	103	inhibition (Histamine H4 receptor [5]): 122%; half-life [2]: 73 min; IC50 (Histamine H4 receptor [4]): 292 nM
CNC1CCN(c2ncnc3c2oc2ccc(C(=O)O)cc23)C1 (stereo not drawn)	> 30000	80	–

Compound	IC50 (Histamine H4 receptor [1]) [nM]	remaining at 10 min [3] [%]	other results
CNC(=O)c1ccc2oc3c(N4CCC(NC)C4)ncnc3c2c1 (stereo not drawn)	> 30000	–	–
CN[C@@H]1CCN(c2nc(C(F)(F)F)nc3c2oc2ccc(Cl)cc23)C1	14200	–	–
Clc1ccc2oc3c(N4CCN5CCCC5C4)ncnc3c2c1 (stereo not drawn)	236	0	–
CNC1(C)CCN(c2ncnc3c2oc2ccc(Cl)cc23)C1 (stereo not drawn)	1400	–	–
CNC1CCN(c2nc(C)nc3c2oc2ccc(Cl)cc23)C1 (stereo not drawn)	1600	95	–
CN[C@@H]1CCN(c2ncnc3c2oc2ccc(C)cc23)C1	86	74	–
CN[C@@H]1CCN(c2nc(N)nc3c2oc2ccc(Cl)cc23)C1	1	62	Vd (Rattus norvegicus): 71 L/kg; clearance [7]: 62 mL/min/kg; inhibition (Histamine H4 receptor [5]): 138%; bioavailability [8]: 99%; half-life [2]: 13 min; IC50 (Histamine H1 receptor): > 30000 nM; bioavailability [9]: 36%; Vd [10]: 26 L/kg; clearance [11]: 52 mL/min/kg; inhibition at 1 µM (CYP1A2): 45%; IC50 (Histamine H4 receptor [4]): 3 nM; CL/F [12]: 117 mL/min/kg; Vd [13]: 25 L/kg; IC50 (Histamine H3 receptor): 5800 nM; IC50 (Histamine H2 receptor): > 30000 nM; bioavailability [14]: 5%
CC1CN(c2ncnc3c2oc2ccc(Cl)cc23)CC(C)N1C (stereo not drawn)	10000	–	–
Cc1nc(N2CCN(C)CC2)c2oc3ccc(Cl)cc3c2n1	37	0	–
CN[C@@H]1CCN(c2ncnc3c2oc2ccc(C(F)(F)F)cc23)C1	30	59	–
CN1CCN(c2nc(C3CC3)nc3c2oc2ccc(Cl)cc23)CC1	310	8	–
CN[C@@H]1CCN(c2ncnc3c2oc2cc(Cl)ccc23)C1	171	–	–
CNC1CCN(c2ncnc3c2oc2ccc(Cl)cc23)CC1	> 10000	–	–
Clc1ccc2oc3c(N4CC5CCCNC5C4)ncnc3c2c1 (stereo not drawn)	1400	–	–
CN1CC2CCC1CN2c1ncnc2c1oc1ccc(Cl)cc12 (stereo not drawn)	169	66	–
CNC1CN(c2ncnc3c2oc2ccc(Cl)cc23)C1	87	89	inhibition (Histamine H4 receptor [5]): 149%; IC50 (Histamine H4 receptor [4]): 76 nM
CNC1CCN(c2ncnc3c2oc2ccc(C#N)cc23)C1 (stereo not drawn)	6200	95	–
CNC1CCN(c2ncnc3c2oc2ccc(Cl)cc23)C1 (stereo not drawn)	95	80	–
